# Screening data (PubChem BioAssay)
# The sample as a whole holds a higher share of hits than the screen did.
# CHOP UPR activ: activators of apoptotic CHOP UPR arm, primary screen, cell-based, CHO-CHOP luciferase reporter, luminescence, uHTS | AID 449763, 2010 | UPR activation; percent of tunicamycin response over DMSO baseline | actives 0.34% (n = 330,000) | activation, % at 10 µM;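 active means at 10 µM dose, activation of 40% or more, normalized to positive control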
#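 measured by = luciferase luminescence | assay system = CHO-CHOP cells, stable luciferase reporter of PERK-eIF2a-CHOP signalling | amount = 500 reporter cells seeded per well | timing = 6 h compound exposure at 37 °C after overnight seeding | controls = positive tunicamycin 10 µg/mL, negative DMSO alone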
# XBP1 UPR activ: activators of adaptive XBP1 UPR arm, primary screen, cell-based, CHO-XBP1 luciferase reporter, luminescence, uHTS; IRE1-XBP1 UPR activation; percent of tunicamycin response, DMSO as zero; activation, % at 20 µM; actives 0.33% (n = 330,000);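 active means versus positive control, 20 µM dose yields 30% or more activation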
#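 Signal: luciferase luminescence; Assay system: CHO-XBP1 luciferase reporter cells; Amount: one thousand reporter cells per well; Dosing: 20 µM single concentration, DMSO 1%; Benchmarks: high control tunicamycin 10 µg/mL final, low control DMSO vehicle only; Schedule: 6 h compound exposure at 37 °C, 5% CO2; Evaluation: percent activation relative to tunicamycin reference.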
# 697 NFkB inh: inhibitors of PMA/ionomycin-induced NF-kB reporter, 697 cells, primary screen, B-cell NF-kB inhibitor project, cell-based, luminescence, uHTS. actives 0.33% (n = 330,000). inhibition, % at 4 µM. 697 B-cell NF-kB luciferase reporter, 16 h. AID 435022, 2010; in the data active means inhibition above about 35%
# Jurkat NFkB inh: inhibitors of induced NF-kB luciferase reporter, primary screen, TCR NF-kB activation inhibitor project, cell-based, luminescence, uHTS; inhibition, % at 4 µM; Jurkat, PMA/ionomycin-induced NF-kB luciferase reporter; AID 435003, 2010; actives 0.53% (n = 330,000); in the data active means inhibition above about 50%
# CHOP inhibitor: inhibitors of CHOP promoter induction, primary screen, cell-based, unfolded protein response, luciferase reporter; actives 3.8% (n = 220,000); CHO-K1 CHOP-promoter luciferase, tunicamycin-induced, 15-18 h; AID 2732, 2010; inhibition, % at 10 µM;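 active means compounds that reduced the stress-induced luciferase reporter signal by more than about 70% of percent inhibition, limit read from the data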
# Hits are given with their value; 0 = inactive; - = not tested or not shown.
SMILES,CHOP UPR activ,XBP1 UPR activ,697 NFkB inh,Jurkat NFkB inh,CHOP inhibitor
O=C(NCCCSc1ccccc1)c1cc(Cl)ccc1O,0,0,0,0,-
COc1ccc(CCNc2oc(COc3ccccc3)nc2C#N)cc1,0,0,0,0,0
Cc1nn(S(=O)(=O)c2ccc(Cl)cc2)c(C)c1Sc1ccc([N+](=O)[O-])cc1,-,-,-,-,85.2
Cc1c(Cl)cccc1NC(=O)NC1CCCCC1,0,0,0,0,78
COCCS(=O)(=O)N(Cc1ccccc1)[C@H](C(=O)OC)C(C)C,0,0,0,-,-
Cc1csc(NC(=O)c2cc3c(s2)-c2ccccc2OC3)n1,0,0,0,0,81
CSc1ccc(CN(C)Cc2nc3cc(C(F)(F)F)ccc3c(=O)[nH]2)cc1,0,0,0,0,71.0
Cc1ccc(C)c(OCC(O)CN2CCC(CN3C(=O)c4cccc5cccc(c45)C3=O)CC2)c1 (centres undefined),0,0,0,0,76
CCOC(=O)N1CCN(C(=O)c2cc3ccc(OC)cc3[nH]2)CC1,0,0,0,0,-
C=CCn1c(SCc2nc3ccccc3c(=O)[nH]2)nnc1-c1cc2cc(Cl)ccc2o1,0,0,0,0,83
Cc1c(Br)cnn1C(C)C(=O)N1CCN(c2ccccc2F)CC1 (centres undefined),0,0,0,0,-
CCOC(=O)C1=C(CN2CCC(C)CC2)NC(=O)NC1c1ccc(Cl)cc1 (centres undefined),0,0,0,0,87
CC(C)=CC1C(C(=O)Nc2ccc(Br)cn2)C1(C)C (centres undefined),0,0,0,0,76
Cc1cc2ncn(C(=O)c3c(-c4c(Cl)cccc4Cl)noc3C)c2cc1C,0,0,0,0,74
O=C(CSc1nc(-c2ccccc2)nc2c1Cc1ccccc1O2)Nc1ccc(C(=O)O)cc1,-,-,-,-,76.7
Cc1cccc(NC(c2ccc(C)s2)c2ccc3ccc(C)nc3c2O)n1 (centres undefined),93,0,0,0,0
CC1CCc2nc(NC(=O)Nc3ccc4c(c3)OCO4)sc2C1 (centres undefined),0,0,0,0,84
Cc1ccc(S(=O)(=O)N2CCC(C(=O)N3CCCC3C(=O)N[C@@H](CC(C)C)C(=O)NCC(N)=O)CC2)cc1 (some centres undefined),0,0,0,0,-
O=C(C[C@@H]1C/C=C\CCC(=O)O[C@H](c2ccccc2)CNC1=O)N[C@H](CO)Cc1ccccc1,0,0,0,0,-
CCN(CC(=O)Nc1ccc(NC(C)=O)cc1)C(=O)c1ccc(NC2CC2)c([N+](=O)[O-])c1,0,0,0,0,-
Cc1cccc(S(=O)(=O)Nc2ccc(-c3cn4ccccc4n3)cc2)c1,0,0,0,0,0
COc1cc(OC)c(/C=N/NC(=O)c2ccncc2)cc1Br,0,0,0,0,0
COC(=O)c1cc(-c2ccc(NC(C)=O)cc2)nc2ccccc12,0,0,0,0,0
COc1ccc(-c2nc(-n3c(C)c(C(C)=O)c(C(C)=O)c3C)sc2C)cc1,0,0,0,0,0
CCN(CC)c1ccc(/C=N/N2CCN(c3ccccn3)CC2)cc1,0,0,0,0,0
SMILES,CHOP UPR activ,XBP1 UPR activ,697 NFkB inh,Jurkat NFkB inh,CHOP inhibitor
COc1cc([N+](=O)[O-])cc(/C=N/N(CCC#N)C(C)=O)c1O,0,0,0,0,0
CN(C)c1ccc(-c2nn3c(C4CCCCC4)nnc3s2)cc1,0,0,0,0,93.0
CC1=CC2=NC(=O)/C(=C\c3ccc(-c4ccc(Cl)cc4)o3)C(=N)N2O1,-,-,-,-,93
C=C(C)COc1ccc(-c2nc(N)ncc2Oc2ccccc2OC)c(O)c1,0,0,0,0,92.6
Cc1cc(O)c(-c2cc(C(=O)Nc3ccc(S(=O)(=O)N4CCOCC4)cc3)[nH]n2)cc1C,0,0,0,0,87.3
COc1ccc(-n2ncc3c(NCc4cccnc4)ncnc32)cc1,0,0,0,0,-
O=C1N/C(=C/c2ccc(Br)s2)C(=O)N1c1ccccc1,0,0,0,0,96
CCOC(=O)c1c(C)[nH]c(C(=O)OCCOc2ccccc2C)c1C,-,-,-,-,74
CC1=C(C(=O)OC(C)C)C(c2cccnc2)C2=C(CCCC2=O)N1 (centres undefined),0,0,0,0,91.2
Cc1ccc(Cn2c(NCCc3ccccc3)nc3c2c(=O)n(C)c(=O)n3C)cc1,0,0,0,0,79
CCn1cc(CN2CCC(n3nccc3NC(=O)c3ccc4c(c3)OCO4)CC2)c(C)n1,0,0,0,0,-
COc1ccc(-n2c(Cc3cccn3C)nnc2SCC(=O)Nc2ccc(Cl)cc2)cc1,0,0,0,0,71
CC(=O)Nc1ccc(S(=O)(=O)N2CCC3(CC2)OCCO3)cc1,0,0,0,0,-
O=[N+]([O-])c1nn(-c2ccc3c(c2)OCCO3)n(O)c1=NCCC1=CCCCC1,0,0,0,0,86
O=[N+]([O-])c1ccc(Oc2ncccn2)cc1,0,0,0,0,-
O=C(Nc1sc2c(c1C(=O)O)CCC2)c1ccccc1Cl,0,0,0,0,-
COc1ccc(Cn2c(C)c(C)c(C#N)c2NC(=O)Nc2cccc(Cl)c2)cc1,0,0,0,0,80.8
CCn1c(O)c(C=NCc2cccs2)c(=O)n(CC)c1=S,0,0,0,0,73
Cc1ccc2c(c1)cc1c(=O)n(CC(=O)NCCCc3ccccc3)nc(C)n12,0,0,0,0,-
CCOC(=O)c1c(C)[nH]c(C(=O)COC(=O)C2(C)CC2(Cl)Cl)c1C (centres undefined),0,0,0,0,81
N=C1S/C(=C\c2ccc(O)cc2)C(=O)N1c1ccc(F)cc1,0,0,0,0,83
O=[N+]([O-])c1cccc(-c2ccc(/C=N/Nc3nc(N4CCCCC4)nc(N4CCCCC4)n3)o2)c1,0,0,0,0,0
N#Cc1cccc(C(c2nnnn2C2CCCC2)N2CCCCCC2)c1 (centres undefined),0,0,0,0,0
CC(C)OCCCN1C(=O)c2[nH]nc(-c3ccccc3O)c2C1c1cccc(Cl)c1 (centres undefined),0,0,0,0,95
CCC(=O)Nc1cccc(NC(=S)NC(=O)c2cc3ccccc3o2)c1,0,0,0,0,94
N#C/C(=C(/O)COC(=O)COc1cccc(Br)c1)c1nc2ccccc2[nH]1,0,0,0,0,74.6
C=CCn1c(C)nnc1SCC(=O)Nc1oc(C)c2c(C)n[nH]c(=O)c12,0,0,0,0,-
